Data set [1] can be described thus: Cytotoxicity against human HCT-116 cells assessed as cell growth inhibition incubated for 72 hrs by MTS assay. Format: toxicity, cell-based. In short, it runs like this:
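HCT-116 cells (ATCC; split every other day, no more than five generations, mycoplasma-tested) plated at 5 × 10³ cells/well in supplemented McCoy's 5a and grown 24 h at 37 °C, 5% CO₂. Compound added from DMSO (0.5% DMSO final) for 72 h. Cells washed with PBS, MTS reagent added for 2 h at 37 °C, A490 read against A690. GI₅₀ fitted from dose curves of 3 biological replicates.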
In general terms: Formazan colour is commonly taken as a measure of viable cells.

Data set [2] deals with HCT-116. Briefly: Cytotoxicity against human HCT-116 cells assessed as reduction in cell viability at 8.6 uM incubated for 4 hrs by MTS assay. The conditions noted are these: hct-116, 4 h. The data set is classed as toxicity, cell-based.
The test system of data set [3] is HCT-116. The data set can be described thus: Cytotoxicity against human HCT-116 cells assessed as reduction in cell viability at 500 nM incubated for 24 hrs by MTS assay. The data set is classed as toxicity, cell-based. The conditions noted are these: hct-116, 24 h, 0.5 µM. The essentials: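 HCT-116 cells plated at 5 × 10³ cells/well in supplemented McCoy's 5a and grown 24 h at 37 °C, 5% CO₂. Compound given at 500 nM, the top dose of the 24 h splicing series, in 0.5% DMSO for 24 h. Cells washed with PBS, MTS reagent added for 2 h at 37 °C, A490 read against A690.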

Data set [4] has as its system DNAJB1 pre-mRNA. The data set can be described thus: Modulation of splicing in DNAJB1 pre-mRNA in human HCT-116 cells assessed as intron 2 retention at 100 to 500 nM incubated for 24 hrs by qRT-PCR analysis. Format: functional, cell-based. The conditions noted are these: dose 100-500 nM. In short, it runs like this: (§1)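 HCT-116 cells in supplemented McCoy's 5a with 0.5% DMSO, treated 24 h at 100, 250 or 500 nM; untreated cells as control. Total RNA isolated, 1 µg DNase I-treated, reverse transcribed. qPCR on 5 ng cDNA with 2.5 µM each primer, 40 cycles of 95 °C 30 s, 55 °C 60 s, 72 °C 60 s. Splice-event primers for intron retention or exon skipping; SF2 primers measure total expression. 2^-CT method relative to GAPDH, untreated set at 1.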
For orientation: In qPCR the cycle at which signal appears reflects the starting amount.

Data set [5] relates to SF3A3 pre-mRNA. The data set can be described thus: Modulation of splicing in SF3A3 pre-mRNA in human HCT-116 cells assessed as intron 5 retention level at 8.6 uM incubated for 4 hrs by qRT-PCR analysis. Format: functional, cell-based. The conditions noted are these: filed as modulator. The essentials:
(§2)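 HCT-116 cells in supplemented McCoy's 5a, compound added from DMSO stock to a final 0.5% DMSO, 4 h at a single standardized concentration per analogue. Total RNA isolated and DNase-treated (1 µg). qPCR used 2.5 µM each primer on 5 ng cDNA, 40 cycles. Intron retention was computed by the 2^-CT method relative to GAPDH and expressed versus untreated cells set to 1.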

The test system of data set [6] is SF3B1 pre-mRNA. The data set can be described thus: Modulation of splicing in SF3B1 pre-mRNA in human HCT-116 cells assessed as intron 13 retention level at 8.6 uM incubated for 4 hrs by qRT-PCR analysis. As to conditions: filed as modulator. The data set is classed as functional, cell-based. In short, it runs like this:
as §2

Data set [7] deals with DNAJB1 pre-mRNA. The data set can be described thus: Modulation of splicing in DNAJB1 pre-mRNA in human HCT-116 cells assessed as intron 2 retention level at 8.6 uM incubated for 4 hrs by qRT-PCR analysis. The conditions noted are these: filed as modulator. The data set is classed as functional, cell-based.
The subject of data set [8] is SF3A1 pre-mRNA. Briefly: Modulation of splicing in SF3A1 pre-mRNA in human HCT-116 cells assessed as intron 6 retention level at 8.6 uM incubated for 4 hrs by qRT-PCR analysis. Format: functional, cell-based. The conditions noted are these: filed as modulator.
Data set [9] has as its system SF3B2 pre-mRNA. Briefly: Modulation of splicing in SF3B2 pre-mRNA in human HCT-116 cells assessed as intron 10 retention level at 8.6 uM incubated for 4 hrs by qRT-PCR analysis. As to conditions: filed as modulator. The data set is classed as functional, cell-based. In short, it runs like this: as §2
Data set [10] has as its system HCT-116. Briefly: Modulation of splicing in PLK-1 pre-mRNA in human HCT-116 cells assessed as effect on exon 3 inclusion at 8.6 uM incubated for 4 hrs by qRT-PCR analysis. Format: functional, cell-based. As to conditions: filed as modulator.
For data set [11], the system named is AURKA pre-mRNA. Briefly: Modulation of splicing in AURKA pre-mRNA in human HCT-116 cells assessed as effect on exon 4 skipping at 8.6 uM incubated for 4 hrs by qRT-PCR analysis. As to conditions: filed as modulator. The data set is classed as functional, cell-based.
The test system of data set [12] is SF3A3 pre-mRNA. The data set can be described thus: Modulation of splicing in SF3A3 pre-mRNA in human HCT-116 cells assessed as intron 5 retention at 100 to 500 nM incubated for 24 hrs by qRT-PCR analysis. Format: functional, cell-based. The conditions noted are these: dose 100-500 nM. The essentials:
as §1

The subject of data set [13] is SF3B2 pre-mRNA. The data set can be described thus: Modulation of splicing in SF3B2 pre-mRNA in human HCT-116 cells assessed as intron 10 retention at 100 to 500 nM incubated for 24 hrs by qRT-PCR analysis. Format: functional, cell-based. The conditions noted are these: dose 100-500 nM. The essentials:
(§3)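 HCT-116 cells in supplemented McCoy's 5a with 0.5% final DMSO were treated for 24 h at 100, 250 or 500 nM. Total RNA isolated and DNase-treated (1 µg). qPCR used 2.5 µM each primer on 5 ng cDNA, 40 cycles. Intron retention was computed by the 2^-CT method relative to GAPDH and expressed versus untreated cells set to 1.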

The subject of data set [14] is SF3B1 pre-mRNA. The data set can be described thus: Modulation of splicing in SF3B1 pre-mRNA in human HCT-116 cells assessed as intron 13 retention at 100 to 500 nM incubated for 24 hrs by qRT-PCR analysis. Format: functional, cell-based. The conditions noted are these: dose 100-500 nM. The essentials: as §3
The subject of data set [15] is SF3A1 pre-mRNA. Briefly: Modulation of splicing in SF3A1 pre-mRNA in human HCT-116 cells assessed as intron 6 retention at 100 to 500 nM incubated for 24 hrs by qRT-PCR analysis. The data set is classed as functional, cell-based. As to conditions: dose 100-500 nM. In short, it runs like this:
as §1

Data set [16] concerns HCT-116. Briefly: Modulation of splicing in MCL-1L pre-mRNA in human HCT-116 cells assessed as intron 5 retention at 100 to 500 nM incubated for 24 hrs by qRT-PCR analysis. The data set is classed as functional, cell-based. As to conditions: dose 100-500 nM. In short, it runs like this: as §1
The test system of data set [17] is HCT-116. The data set can be described thus: Cytotoxicity against human HCT-116 cells assessed as reduction in cell viability at 750 nM incubated for 4 hrs by MTS assay. The data set is classed as toxicity, cell-based. The conditions noted are these: hct-116, 4 h, 0.75 µM.
In data set [18] the test system is SF3A3 pre-mRNA. The data set can be described thus: Modulation of splicing in SF3A3 pre-mRNA in human HCT-116 cells assessed as intron 5 retention level at 750 nM incubated for 4 hrs by qRT-PCR analysis. The conditions noted are these: filed as modulator. The data set is classed as functional, cell-based.
Data set [19] concerns SF3B1 pre-mRNA. The data set can be described thus: Modulation of splicing in SF3B1 pre-mRNA in human HCT-116 cells assessed as intron 13 retention level at 750 nM incubated for 4 hrs by qRT-PCR analysis. Format: functional, cell-based. The conditions noted are these: filed as modulator. In short, it runs like this: as §2
In data set [20] the test system is DNAJB1 pre-mRNA. The data set can be described thus: Modulation of splicing in DNAJB1 pre-mRNA in human HCT-116 cells assessed as intron 2 retention level at 750 nM incubated for 4 hrs by qRT-PCR analysis. The conditions noted are these: filed as modulator. Format: functional, cell-based.
The test system of data set [21] is SF3A1 pre-mRNA. The data set can be described thus: Modulation of splicing in SF3A1 pre-mRNA in human HCT-116 cells assessed as intron 6 retention level at 750 nM incubated for 4 hrs by qRT-PCR analysis. Format: functional, cell-based. As to conditions: filed as modulator.
In data set [22] the test system is SF3B2 pre-mRNA. Briefly: Modulation of splicing in SF3B2 pre-mRNA in human HCT-116 cells assessed as intron 10 retention level at 750 nM incubated for 4 hrs by qRT-PCR analysis. Format: functional, cell-based. As to conditions: filed as modulator. In short, it runs like this:
as §2

In data set [23] the test system is AURKA pre-mRNA. The data set can be described thus: Modulation of splicing in AURKA pre-mRNA in human HCT-116 cells assessed as effect on exon 4 skipping at 750 nM incubated for 4 hrs by qRT-PCR analysis. Format: functional, cell-based. As to conditions: filed as modulator.

A word on the GI50: it is the concentration giving 50% growth inhibition.

Calls of active or inactive are those of the source. No cut-off for these calls is given here. Some results are limits rather than exact numbers.

Regarding `CC[C@H](OC)[C@@H](C)[C@H]1O[C@@H]1[C@H](O)[C@H](C)/C=C/C=C(\C)[C@H]1OC(=O)C[C@H](O)CC[C@@](C)(O)[C@H](OC(C)=O)/C=C/[C@@H]1C`, the GI50 at 72 h in data set [1] came out at 588 nM. The Activity entry was “Non-Toxic” in data set [2]; “Non-Toxic” in [3]; less than 3 in data set [5]; less than 3 in [6]; more than 3 in data set [7]; more than 3 in [8]. Moreover, the Activity in data set [9] is more than 3. Besides, the result in data set [4], in [12], in [13], in data set [14], in data set [15] and in [16] was inactive. The outcome in [10] and in data set [11] was Active.

Take `CC[C@H](OC)[C@@H](C)[C@H]1O[C@@H]1[C@@H](OC)[C@H](C)/C=C/C=C(\C)[C@H]1OC(=O)C[C@H](O)CC[C@@](C)(O)[C@@H](OC(C)=O)/C=C/[C@@H]1C`: the GI50 at 72 h in [1] stood at 40.5 nM. The Activity result in data set [17] was “Non-Toxic”; in data set [18], less than 3; in data set [19], less than 3; in data set [20], more than 3; in data set [21] it was more than 3; in data set [22] it was more than 3. Further, in data set [23], the outcome was Active.

These data come from ChEMBL document CHEMBL5338772, “Stereochemical Control of Splice Modulation in FD-895 Analogues” (J Med Chem, 2023).
